Measured values taken from ChEMBL document CHEMBL1121996, “A new stable prostacyclin mimic, 7-oxoprostaglandin I2” (J Med Chem, 1982).
Blank lines part the entries; values can stand above or below the compound they belong to.

Tests used:
[1] = molecular target: Adenylate cyclase type 1 (Homo sapiens) (UniProt Q08828); test: Activation of human platelet adenylate cyclase at the concentration of 10 uMol; assay type: functional
In short: (§1)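 Adenylate cyclase in membranes prepared from human platelet-rich plasma, compound tested as Na salt. Activity is given as percent (mean ± SE) of measurable enzyme activity without drug, n = 8, with significance tested against the respective control. The method follows ref 17.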

Canis familiaris [2] = test: Percent change in total peripheral resistance produced by the compound on dogs by intravenous infusion rate of 50 ng/kg/min; assay type: functional, Canis lupus familiaris
In short: (§2)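 The compound was infused into a femoral vein at increasing concentrations, each dose level for 3 min. Mean peripheral blood pressure was taken in the femoral artery and heart rate by cardiotachometer. Total and coronary vascular resistance were calculated as blood pressure divided by the corresponding flow. Values are maximum changes as percent of resting values.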

Canis familiaris [3] = test: Percent change in cardiac out put produced by the compound on dogs by intravenous infusion rate of 50 ng/kg/min; assay type: functional, Canis lupus familiaris, Heart; in short: as §2
[4] = molecular target: Adenylate cyclase type 1 (Homo sapiens) (UniProt Q08828); test: Activation of human platelet adenylate cyclase at the concentration of 1 uMol; assay type: functional; in short: as §1
Homo sapiens = species on record: Homo sapiens; test: Inhibitory concentration of compound in human platelet rich plasma against 2 umol of ADP-induced aggregation; assay type: functional
Bos taurus = species on record: Bos taurus; test: Effective concentration of compound for relaxation of bovine coronary artery; assay type: functional
Canis familiaris [5] = test: Percent change in coronary resistance produced by the compound on dogs by intravenous infusion rate of 50 ng/kg/min; assay type: functional, Canis lupus familiaris; in short: as §2
Canis familiaris [6] = test: Percent change in blood pressure produced by the compound on dogs by intravenous infusion rate of 50 ng/kg/min; assay type: functional, Canis lupus familiaris; in short: as §2
Canis familiaris [7] = test: Percent change in heart rate produced by the compound on dogs by intravenous infusion rate of 50 ng/kg/min; assay type: functional, Canis lupus familiaris; in short: as §2
Canis familiaris [8] = test: Percent change in total peripheral resistance produced by the compound on dogs by intravenous infusion rate of 500 ng/kg/min; assay type: functional, Canis lupus familiaris; in short: as §2
Canis familiaris [9] = test: Percent change in coronary resistance produced by the compound on dogs by intravenous infusion rate of 1000 ng/kg/min; assay type: functional, Canis lupus familiaris; in short: as §2
Canis familiaris [10] = test: Percent change in blood pressure produced by the compound on dogs by intravenous infusion rate of 1000 ng/kg/min; assay type: functional, Canis lupus familiaris; in short: as §2
Canis familiaris [11] = test: Percent change in blood pressure produced by the compound on dogs by intravenous infusion rate of 500 ng/kg/min; assay type: functional, Canis lupus familiaris; in short: as §2
Canis familiaris [12] = test: Percent change in blood pressure produced by the compound on dogs by intravenous infusion rate of 5000 ng/kg/min; assay type: functional, Canis lupus familiaris; in short: as §2
Canis familiaris [13] = test: Percent change in total peripheral resistance produced by the compound on dogs by intravenous infusion rate of 1000 ng/kg/min; assay type: functional, Canis lupus familiaris; in short: as §2
Canis familiaris [14] = test: Percent change in heart rate produced by the compound on dogs by intravenous infusion rate of 5000 ng/kg/min; assay type: functional, Canis lupus familiaris; in short: as §2
Canis familiaris [15] = test: Percent change in total peripheral resistance produced by the compound on dogs by intravenous infusion rate of 5000 ng/kg/min; assay type: functional, Canis lupus familiaris; in short: as §2
Canis familiaris [16] = test: Percent change in heart rate produced by the compound on dogs by intravenous infusion rate of 500 ng/kg/min; assay type: functional, Canis lupus familiaris; in short: as §2
Canis familiaris [17] = test: Percent change in coronary resistance produced by the compound on dogs by intravenous infusion rate of 500 ng/kg/min; assay type: functional, Canis lupus familiaris; in short: as §2
Canis familiaris [18] = test: Percent change in cardiac out put produced by the compound on dogs by intravenous infusion rate of 500 ng/kg/min; assay type: functional, Canis lupus familiaris, Heart; in short: as §2
Canis familiaris [19] = test: Percent change in cardiac out put produced by the compound on dogs by intravenous infusion rate of 5000 ng/kg/min; assay type: functional, Canis lupus familiaris, Heart; in short: as §2
Canis familiaris [20] = test: Percent change in cardiac out put produced by the compound on dogs by intravenous infusion rate of 1000 ng/kg/min; assay type: functional, Canis lupus familiaris, Heart; in short: as §2
Canis familiaris [21] = test: Percent change in heart rate produced by the compound on dogs by intravenous infusion rate of 1000 ng/kg/min; assay type: functional, Canis lupus familiaris; in short: as §2
Canis familiaris [22] = test: Percent change in coronary resistance produced by the compound on dogs by intravenous infusion rate of 5000 ng/kg/min; assay type: functional, Canis lupus familiaris; in short: as §2

Adenylate cyclase type 1 (Homo sapiens), sequence (Q08828 whole entry, looked up): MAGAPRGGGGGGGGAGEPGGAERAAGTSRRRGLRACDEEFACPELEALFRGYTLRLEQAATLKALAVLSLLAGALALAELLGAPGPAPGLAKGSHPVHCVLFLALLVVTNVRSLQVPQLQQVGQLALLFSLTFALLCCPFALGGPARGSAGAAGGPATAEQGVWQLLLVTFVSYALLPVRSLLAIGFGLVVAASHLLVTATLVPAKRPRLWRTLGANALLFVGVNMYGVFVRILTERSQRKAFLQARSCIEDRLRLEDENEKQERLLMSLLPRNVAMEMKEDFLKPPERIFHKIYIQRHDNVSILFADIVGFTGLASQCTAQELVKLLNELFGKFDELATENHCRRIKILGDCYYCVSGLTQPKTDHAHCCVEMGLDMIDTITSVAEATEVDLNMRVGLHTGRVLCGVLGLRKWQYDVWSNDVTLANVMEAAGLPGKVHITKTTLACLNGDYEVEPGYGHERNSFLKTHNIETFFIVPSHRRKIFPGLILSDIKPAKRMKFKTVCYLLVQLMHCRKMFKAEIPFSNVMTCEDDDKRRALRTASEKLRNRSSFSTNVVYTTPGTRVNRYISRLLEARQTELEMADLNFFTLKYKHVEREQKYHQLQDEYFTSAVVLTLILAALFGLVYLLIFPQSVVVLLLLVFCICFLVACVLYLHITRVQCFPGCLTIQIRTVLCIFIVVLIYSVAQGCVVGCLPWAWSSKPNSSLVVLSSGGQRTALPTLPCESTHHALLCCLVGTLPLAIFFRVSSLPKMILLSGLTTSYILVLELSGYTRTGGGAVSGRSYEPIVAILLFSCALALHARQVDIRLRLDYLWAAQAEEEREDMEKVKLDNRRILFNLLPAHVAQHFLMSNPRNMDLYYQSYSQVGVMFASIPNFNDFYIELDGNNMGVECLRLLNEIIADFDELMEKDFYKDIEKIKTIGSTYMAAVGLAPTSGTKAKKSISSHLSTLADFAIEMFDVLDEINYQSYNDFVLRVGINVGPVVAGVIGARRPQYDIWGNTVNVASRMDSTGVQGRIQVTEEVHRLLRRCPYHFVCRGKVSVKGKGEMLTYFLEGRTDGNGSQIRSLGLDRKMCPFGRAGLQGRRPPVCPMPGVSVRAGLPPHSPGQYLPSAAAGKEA

Activity [1]: 1740%
Activity [4]: 374%
IC50 (Homo sapiens): 1 ng/mL
EC50 (Bos taurus): 0.043 µM
SMILES: CCCCC[C@H](O)/C=C/[C@@H]1[C@H]2C/C(=C/CCCC(=O)[O-])O[C@H]2C[C@H]1O.[Na+] [EPOPROSTENOL SODIUM]
Hemodynamic change (Canis familiaris [2]): -11.5%
Hemodynamic change (Canis familiaris [3]): -5.6%
Hemodynamic change (Canis familiaris [5]): -2.8%
Hemodynamic change (Canis familiaris [6]): -13.6%
Hemodynamic change (Canis familiaris [7]): 3.6%

IC50 (Homo sapiens): 15 ng/mL
SMILES: CCCCC[C@H](O)/C=C/[C@@H]1[C@H]2C(=O)/C(=C/CCCC(=O)[O-])O[C@H]2C[C@H]1O.[Na+]

Activity [1]: 825%
Activity [4]: 239%
EC50 (Bos taurus): 0.402 µM
SMILES: CCCCC[C@H](O)/C=C/[C@H]1[C@H](O)CC2O/C(=C\CCCC(=O)[O-])C(=O)[C@@H]21.[Na+] (stereo partly drawn)
Hemodynamic change (Canis familiaris [8]): -8.3%
Hemodynamic change (Canis familiaris [9]): -6.1%
Hemodynamic change (Canis familiaris [10]): -13.3%
Hemodynamic change (Canis familiaris [11]): -8.1%
Hemodynamic change (Canis familiaris [12]): -49%
Hemodynamic change (Canis familiaris [13]): -13.3%
Hemodynamic change (Canis familiaris [14]): -13.8%
Hemodynamic change (Canis familiaris [15]): -40.7%
Hemodynamic change (Canis familiaris [16]): 0%
Hemodynamic change (Canis familiaris [17]): -2.2%
Hemodynamic change (Canis familiaris [18]): -1.6%
Hemodynamic change (Canis familiaris [19]): -22.3%
Hemodynamic change (Canis familiaris [20]): -3.9%
Hemodynamic change (Canis familiaris [21]): -2%
Hemodynamic change (Canis familiaris [22]): -28.8%
